MrgX1 PAM = positive allosteric modulators of MrgX1, primary screen, HEK293 cells, Fluo-4 calcium flux; Mas-related G-protein coupled receptor member X1 (Homo sapiens), Q96LB2; B-score at 10 µM; FDSS; hits give high values; actives 0.63% (n = 310,000);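 active means plate-corrected calcium response at least 3 library SD above typical, normal starting fluorescence, not activating the receptor alone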;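 further: compound read alongside a low EC10 to EC30 dose of BAM8-22 agonist; peak minus trough fluorescence over baseline measured at the second addition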
Target sequence (Q96LB2 whole entry, looked up): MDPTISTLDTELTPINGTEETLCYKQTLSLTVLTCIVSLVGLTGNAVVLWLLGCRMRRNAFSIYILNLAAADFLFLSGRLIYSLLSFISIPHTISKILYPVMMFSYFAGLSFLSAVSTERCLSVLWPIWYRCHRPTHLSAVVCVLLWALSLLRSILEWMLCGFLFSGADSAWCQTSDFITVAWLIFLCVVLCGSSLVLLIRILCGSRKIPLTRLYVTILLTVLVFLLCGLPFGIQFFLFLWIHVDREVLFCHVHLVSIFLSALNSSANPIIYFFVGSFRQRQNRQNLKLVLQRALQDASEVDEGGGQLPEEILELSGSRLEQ
MrgX1 antagonist = antagonists of human MrgX1 receptor, primary screen, HEK293 cells, Fluo-4 calcium flux | Mas-related G-protein coupled receptor member X1 (Homo sapiens), Q96LB2 | AID 588676, 2011 | B-score at 10 µM | actives 1.3% (n = 310,000) | BAM8-22 antagonism; hits give low values;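 active means calcium-response B-score plate-corrected more than 3 library SD below zero, starting fluorescence within 5 deviations, no agonist response on first addition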;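 further: peak minus trough fluorescence over baseline after final BAM8-22 challenge near maximal dose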
RGS4 act = RGS4 potentiators or activators, primary screen, cell-based, HEK293 M3R inducible RGS4, calcium flux. actives 0.92% (n = 310,000). AID 463111, 2010. carbachol calcium flux Fluo4; hits give low values. B-score at 10 µM;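 active means B-score of the integrated calcium signal more than 4 SD below the library mean, with starting fluorescence not abnormally high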;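 further: negative B-score means reduced calcium response which marks RGS4 activation or potentiation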
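test system = M3R-expressing HEK293 line, RGS4 induced by doxycycline | probe or stimulus = carbachol at ECmax as muscarinic agonist stimulus | timing = dye loading 30 min 37 °C, buffer rest 30 min RT | signal = calcium dye Fluo4 fluorescence | evaluation = B score from integrated fluorescence ratio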
RGS4 block = RGS4 inhibitors, primary screen, cell-based, HEK293 M3R inducible RGS4, calcium flux. B-score at 10 µM. Regulator of G-protein signaling 4 (Homo sapiens), P49798. AID 463165, 2010. Fluo-4 calcium flux; hits give high values; triggered by carbachol at its EC20. actives 0.45% (n = 310,000);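 active means B-score, a plate-corrected calcium signal, over three deviations above library mean, with baseline fluorescence within five deviations of library mean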;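 further: RGS4 expression induced by doxycycline in cells with stable M3 receptor; B-score is computed from the integrated fluorescence ratio over baseline after carbachol; higher B-score means a larger calcium signal and so more RGS4 inhibition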
MrgX1 agonist = agonists of human MrgX1 receptor, primary screen, HEK293 cells, Fluo-4 calcium flux; Mas-related G-protein coupled receptor member X1 (Homo sapiens), Q96LB2; Fluo-4 calcium fluorescence, agonist mode; hits give high values; B-score at 10 µM; actives 0.44% (n = 310,000); AID 588627, 2011;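 active means calcium response B-score plate-corrected fluorescence ratio at least 3 library SD, with starting fluorescence B-score inside 5 SD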
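Material – MrgX1-expressing HEK293 cells · Input – 15,000 cells seeded per well · Dosing – compound as first of three additions · Times – overnight seeding, then 1 h dark dye loading · Measured by – kinetic Fluo-4 NW fluorescence of intracellular calcium · Read-out – B-scored fluorescence response ratio · Benchmarks – positive and negative control wells on each plate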
RGS4 activ val = reduced carbachol calcium response, RGS4-induced M3R cells, confirmation, RGS4 activator project, cell-based, HEK293 M3R/RGS4 inducible, calcium flux, duplicate | carbachol calcium flux Fluo4 | shares compounds with RGS4 act | actives 89% (n = 1,100) | inhibition, % at 10 µM | AID 602282, 2012;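 active means inhibition above 3 SD of the buffer control wells, cut at about 41% in these data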;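 further: signal is the integrated peak-minus-minimum Fluo4 fluorescence over baseline ratio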
RGS4 act ctr = activity in cells without induced RGS4 expression. shares compounds with RGS4 act. HEK293 M3R non-induced RGS4, Fluo4 calcium flux; after carbachol challenge at its EC90. inhibition, % at 10 µM. actives 82% (n = 1,100);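 active means inhibition exceeding 3 SD of buffer-only control wells, cut at about 26% in these data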;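 further: percent drop in integrated peak-minus-baseline over baseline Fluo4 ratio after carbachol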
Numbers without * were called inactive; i = inactive; x = not tested or not shown. Hits are enriched below; roughly 3.5% of the tested compounds scored in any of these assays.

SMILES	MrgX1 PAM	MrgX1 antagonist	RGS4 act	RGS4 block	MrgX1 agonist	RGS4 activ val	RGS4 act ctr
O=[N+]([O-])CC(c1ccccc1)c1c[nH]c2ccccc12 (centres undefined)	i	i	i	i	i	x	x
COC(=O)c1ccc(OC)c(CSc2nnc(-c3ccc(C(C)(C)C)cc3)o2)c1	i	i	-7.9*	i	i	58*	84*
O=C(c1ccc2c(c1)OCO2)C1CCCN(Cc2ccccc2OC(F)F)C1 (centres undefined)	i	i	-7.7*	i	i	72*	30*
COc1cc(C2C(C#N)=C(N)Oc3n[nH]c(-c4cccnc4)c32)ccc1OCC(N)=O (centres undefined)	i	i	i	i	i	x	x
COc1ccc(C(=O)Nc2cccc(-c3nnc(-c4ccco4)o3)c2)cc1	i	i	-9.6*	i	i	88*	48*
COC(=O)C(NC(=O)COc1ccccc1)(Nc1nc2c(s1)CCCC2)C(F)(F)F (centres undefined)	i	i	-12*	i	i	80*	33*
COc1cccc(-c2csc(N3CCN(C(=S)NCC(C)C)CC3)n2)c1	i	i	-7.7*	i	i	80*	56*
CCN(CC(=O)NCc1ccc(F)cc1)C(=O)Cc1c(F)cccc1Cl	i	i	i	i	i	x	x
CSc1nc(N(C)NC(=O)c2ccccc2)c2ccccc2n1	i	i	i	i	i	x	x
CCn1ccnc1CNC(=O)c1ccc2oc(C(C)C)nc2c1	i	i	-8.2*	i	i	82*	47*
C=CCn1c(SCC(=O)c2cccs2)nc2sc(C)c(C)c2c1=O	i	i	-9.4*	i	i	92*	38*
CC(C)NC(=O)C1CCN(C(=O)c2ccc(-c3ccccc3)cc2)CC1	i	i	i	i	i	x	x
Cc1cc(C(=O)OCc2nnc(-c3ccccc3)o2)c(C)n1-c1ccccc1	i	i	-8.9*	i	i	94*	85*
COC(=O)c1ccc(OC)c(CSc2nnc(COc3ccccc3)o2)c1	i	i	i	i	i	x	x
Cc1nn(CCC(=O)O)c2nc(-c3cccnc3)cc(C(F)(F)F)c12	i	i	i	i	i	x	x
Nc1ncc2c(n1)-c1ccoc1CC2	i	i	i	i	i	x	x
COCCNC(=O)Cn1nc(-c2ccccc2OC)ccc1=O	i	i	i	i	i	x	x
N=c1c2c(-c3ccccc3)c(-c3ccccc3)n(Cc3ccco3)c2ncn1Cc1ccccc1	i	i	-11*	i	i	93*	95*
CNC(=O)C(=O)NCC1OCCCN1S(=O)(=O)c1ccc2c(c1)OCCO2 (centres undefined)	i	i	i	i	i	x	x
O=C1CCC(c2ccccc2)(C2CCN(Cc3ccccc3)CC2)C(=O)N1 (centres undefined)	i	i	-7.8*	i	i	94*	94*
CCN(CC)CCCN(C(=O)c1cccs1)c1nc(-c2ccc(OC)cc2)cs1	i	i	-11*	i	i	90*	31*
Cc1cccc(C)c1OCCNC(=O)C(=O)NCc1ccco1	i	i	i	i	i	x	x
COc1ccc(CNC(=O)C(c2ccco2)N(Cc2cccs2)C(=O)Cc2cccs2)cc1 (centres undefined)	i	i	i	i	i	x	x
CO/N=C/C(c1ccc(Cl)nc1)S(=O)(=O)c1ccccc1 (centres undefined)	i	i	i	i	i	x	x
O=C(Nc1nccs1)C1CC(=O)N(c2ccc(F)cc2)C1 (centres undefined)	i	i	i	i	i	x	x

Screening data (PubChem BioAssay)
